Assay results of several laboratories.
Protocols differ between the studies behind these lines.
PDE4D: 3',5'-cyclic-AMP phosphodiesterase 4D (PDE4D, Homo sapiens, UniProt Q08499)
CDK7 with cyclin H: Cyclin-dependent kinase 7, with cyclin H (CDK7, Homo sapiens, UniProt P50613)
PTGER4: Prostaglandin E2 receptor EP4 subtype (PTGER4, Homo sapiens, UniProt P35408)

| SMILES | target | read-out | action | method | concentration | inhibition [%] |
| --- | --- | --- | --- | --- | --- | --- |
| O=C(/C=C/c1ccc(O)cc1)c1ccc(O)cc1O | PDE4D | enzyme activity | inhibitor | radiometric | 50 µM | 52 |
| COc1cc2c(c(OC)c1OC)-c1ccc(OC)c(=O)cc1[C@@H](NC(C)=O)CC2 | CDK7 with cyclin H | enzyme activity | inhibitor | ADP detection | 10 µM | -0.4 |
| CC(C)=CCc1cc(-c2coc3cc(O)cc(O)c3c2=O)cc(O)c1O | PDE4D | enzyme activity | inhibitor | radiometric | 5 µM | 84.6 |
| COc1ccc(CC2NCCc3cc(OC)c(OC)cc32)cc1OC (centres unmarked) | CDK7 with cyclin H | enzyme activity | inhibitor | ADP detection | 10 µM | 22.5 |
| COc1cc(Nc2ncc(F)c(Nc3ccc4c(n3)NC(=O)C(C)(C)O4)n2)cc(OC)c1OC | Serine/threonine-protein kinase MAK (MAK, Homo sapiens, UniProt P20794) | binding |  | competition with immobilised ligand | 10 µM | 0 |
| COc1cc2c(cc1OC)[C@@]13CCN4CC5=CCO[C@H]6CC(=O)N2[C@H]1[C@H]6[C@H]5C[C@H]43 | CDK7 with cyclin H | enzyme activity | inhibitor | ADP detection | 10 µM | 28.4 |
| O=c1c(O)c(-c2ccc(O)c(O)c2)oc2cc(O)cc(O)c12 | PDE4D | enzyme activity | inhibitor | radiometric | 50 µM | 100 |
| CC(C)(C)[C@]1(O)CC2OC(=O)CC23C(=O)OC2OC(=O)[C@H](O)C231 (some centres unmarked) | CDK7 with cyclin H | enzyme activity | inhibitor | ADP detection | 10 µM | 2.1 |
| C=C(C)[C@@H]1CC=C2C(=CC[C@]3(C)[C@@H]([C@@H](CCC=C(C)C)C(=O)O)[C@H](O)C[C@@]23C)[C@@]1(C)CCC(=O)O | PDE4D | enzyme activity | inhibitor | radiometric | 5 µM | 54.3 |
| N=C(N)Nc1ccc(C(=O)Nc2ccc3c(c2)B(O)OC3)cc1 | Prothrombin (F2, Homo sapiens, UniProt P00734) | enzyme activity | inhibitor |  | 50 µM | 10.7 |
| CC(C)N1CCC[C@H]1CNC(=O)c1cn(C2CCCC2)c(=O)c2c1c1ccccc1n2C | PTGER4 | ligand displacement |  | radioligand | 10 µM | 30 |
| COCc1c(-c2cc3cc(C)cc(OC)c3s2)c2c(N)ncnn2c1CN1CCNC(=O)C1 | 3-hydroxy-3-methylglutaryl-coenzyme A reductase (HMGCR, Homo sapiens, UniProt P04035) | enzyme activity | inhibitor |  | 10 µM | 1 |
| COc1c2ccoc2cc2oc(=O)ccc12 | CDK7 with cyclin H | enzyme activity | inhibitor | ADP detection | 10 µM | -13.6 |
| O=C(O)CCCCCCCC(=O)O | PDE4D | enzyme activity | inhibitor | radiometric | 50 µM | 47.1 |
| C#Cc1n[nH]c2c(-c3cn([C@@H](C)c4ccccn4)c(=O)[nH]c3=O)cc(F)cc12 | Serine/threonine-protein kinase PAK 2 (PAK2, Homo sapiens, UniProt Q13177) | enzyme activity | inhibitor |  | 0.1 µM | 4.1 |
| c1ccc(C(NCCNC(c2ccccc2)c2ccccc2)c2ccccc2)cc1 | Protein phosphatase 3 catalytic subunit alpha (PPP3CA, Homo sapiens, UniProt Q08209) | enzyme activity | inhibitor |  | 10 µM | 32 |
| C[C@@H]1CCO[C@H]2Cn3cc(C(=O)NCc4ccc(F)cc4F)c(=O)c(O)c3C(=O)N12 | Gag-Pol polyprotein, integrase (gag-pol, Human immunodeficiency virus type 1 group M subtype B, UniProt P04585) | enzyme activity | inhibitor |  | 50 nM | > 50 |
| O=C(Nc1cccnn1)N1CCN([C@@H]2CCOc3cc(C(F)(F)F)ccc32)CC1 | Bombesin receptor subtype-3 (BRS3, Homo sapiens, UniProt P32247) | cell-free assay |  |  | 20 µM | 37 |
| CCN(CC)CCCC[C@H](NC(=O)[C@H](CC(C)C)NC(=O)[C@H](C)NC(=O)[C@H](Cc1ccccc1)NC(=O)c1ccc(C(C)(C)C)cc1)C(=O)N[C@@H](CO)C(=O)OC | PTGER4 | ligand displacement |  | radioligand | 10 µM | 5 |
| Cn1cc(-c2cc(F)cc(N3CCn4c(cc5c4CCCC5)C3=O)c2CO)cc(Nc2ccc(N3CCN(C4COC4)CC3)cn2)c1=O | Protein kinase C gamma type (PRKCG, Homo sapiens, UniProt P05129) | enzyme activity | inhibitor |  | 0.1 µM | 12 |
| O=C(O)CC(O)(CC(=O)O)C(=O)O | PDE4D | enzyme activity | inhibitor | radiometric | 50 µM | 99.2 |
| COc1ccc(Cc2nccc3cc(OC)c(OC)cc23)cc1OC | CDK7 with cyclin H | enzyme activity | inhibitor | ADP detection | 10 µM | -1.4 |
| C=CCc1ccc(O)c(-c2cc(CC=C)ccc2O)c1 | PDE4D | enzyme activity | inhibitor | radiometric | 50 µM | 42.7 |
| C[C@H](C(=O)N[C@H]1COc2ccccc2[C@@H]1S(C)(=O)=O)c1ccc(F)cc1 | Phospholipase A2, major isoenzyme (PLA2G1B, Sus scrofa, UniProt P00592) | cell-free assay | inhibitor |  | 10 µM | -6 |
| O=C1C[C@@H](c2ccc(O[C@@H]3O[C@H](CO)[C@@H](O)[C@H](O)[C@H]3O)cc2)Oc2cc(O)ccc21 | PDE4D | enzyme activity | inhibitor | radiometric | 50 µM | 14 |
| C=C[C@H]1CN2CC[C@H]1C[C@H]2[C@H](O)c1ccnc2ccccc12 | CDK7 with cyclin H | enzyme activity | inhibitor | ADP detection | 10 µM | -25.5 |
